Reference: PubChem BioAssay
Records with an inconclusive call do not appear.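 The calls were made as follows, unless noted: active = growth inhibition above 25% in both replicates, a cutoff set 3 SD above the mean; inconclusive = above 25% in only one replicate; inactive = the rest.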

What was measured:
[1] = S. cerevisiae growth inhibition in permissive medium (OD615), pilot counter-assay for S. cerevisiae lifespan shortening project, permissive growth control (AID 705); conditions: OD615, 24 h, at 10 µM, active compounds read high
Method in brief: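 Test system: Saccharomyces cerevisiae strain carrying genetically modified DeaD replicative-lifespan system; buffer or medium: SC raffinose/galactose permissive medium; dosing: one dose 10 µM, DMSO 0.25% final; times: 24 h exposure, 30 °C; measured by: OD at 615 nm; read-out basis: growth inhibition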

[2] = S. cerevisiae growth inhibition in restrictive medium, OD615, pilot screen, restrictive growth control, yeast lifespan reduction project (AID 706;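 active = growth inhibition above a set limit, 3 SD over mean compound inhibition, in both replicates, cut at about 43% in these data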;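 also: modified DeaD lifespan yeast strain shifted to restrictive glucose medium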); conditions: OD615, 48 h, at 10 µM, active compounds read high
Method in brief: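 material = engineered S. cerevisiae DeaD strain | buffer or medium = glucose-based CSMM-D restrictive medium | dosing = one concentration, 10 µM final, 0.25% DMSO | schedule = 4 h pre-growth plus 48 h compound exposure, 30 °C | detection = OD615 absorbance reading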

[3] = doxorubicin toxicity protection in MRP-1 cells – H69AR cells, CellTiter-Glo, duplicate, MRP-1 activator project, pilot screen (AID 807;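 active = viability increase at or above a cutoff of the median across tested compounds plus 3 SD, cut at about 8.5% in these data, passing the limit was not always enough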;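 also: compound pretreatment 18-22 h then 72 h combined with doxorubicin; 0% = doxorubicin alone and 100% = vehicle without doxorubicin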); conditions: H69AR viability with doxorubicin, CellTiter-Glo luminescence; at 10 µM; active compounds read high
[4] = viability of HCT116 without oncogenic beta-catenin – human colon tumor cells, pilot screen (AID 823;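 active = cell viability at or below a set limit in both duplicate runs, the limit being the all-compound median minus 4 SD, cut at about 23% in these data, passing the limit was not always enough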;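 also: 0% = wells killed by 20 µM Hyamine and 100% = untreated DMSO cell wells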); conditions: HCT116 beta-catenin knockout viability, CellTiter-Glo, 60 h; at 10 µM; active compounds read low
[5] = viability of PTEN-null HCT116 cells – cell-based, HCT116 clonal line, CellTiter-Glo, pilot screen (AID 824;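 active = viability at or below 27.92% in each of two runs, the all-compound median minus 4 SD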;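 also: 0% = 20 µM Hyamine control and 100% = vehicle cell control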); conditions: HCT116 PTEN-deleted viability, 60 h, at 10 µM, active compounds read low
[6] = RAM pathway blockade in budding yeast – dse1pr::URA3 reporter, 5-FOA selection, pilot screen (AID 869;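 active = inhibition over a set limit, the all-compound mean plus 3 SD, in both replicate runs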;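 also: 0% = DMSO wells with no growth and 100% = 10 µM 1-NA-PP1 with full growth; RAM network block rescues cells from 5-FOA so hits raise OD615 growth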); conditions: S. cerevisiae dse1pr::URA3 5-FOA growth, OD615, 2 d; at 10 µM; active compounds read high; strain carries analog-sensitive mutant Cbk1 kinase
[7] = RAM signaling pathway blockade in yeast – S. cerevisiae, Pdr1DBD-CYC8 efflux-inhibited sensitized strain, primary screen (AID 1298;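 active = RAM network inhibition above 8.4% in each of two replicates, 3 SD over the compound average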;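 also: 0% = DMSO untreated cells without growth and 100% = 10 µM 1-NA-PP1 full growth; higher means more yeast growth rescued from 5-FOA killing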); conditions: S. cerevisiae cbk1-as DSE1-URA3 strain, 5-FOA growth OD615, 2 d; at 50 µM; active compounds read high

COc1ccc(S(=O)(=O)Cc2ccc(C(=O)N3CCc4ccccc4C3)o2)cc1
inactive: growth inhibition [1] -5.74% | growth inhibition [2] -5.21% | viability increase [3] -0.44% | viability [4] 92.7% | viability [5] 94.1% | inhibition [6] 0.315% | RAM network inhibition [7] 7.28%

CCOc1cc(/C=N/n2cnnc2)ccc1OCC(=O)Nc1ccccc1OC
inactive: growth inhibition [1] 0.995% | growth inhibition [2] 0.62% | viability increase [3] -1.37% | viability [4] 101% | viability [5] 95.7% | inhibition [6] 1.91% | RAM network inhibition [7] 2.52%

CCCCNC(=O)CS(=O)Cc1nc(-c2cccc(C)c2)oc1C (stereo unspecified)
inactive: growth inhibition [1] -13.2% | growth inhibition [2] -6.67% | viability increase [3] -2.67% | viability [4] 96.2% | viability [5] 98.1% | inhibition [6] 1.14% | RAM network inhibition [7] 0.26%

CC(=O)Nc1ccccc1NC(=O)C(F)(F)F
inactive: growth inhibition [1] -14.2% | growth inhibition [2] -5% | viability increase [3] -1.16% | viability [4] 101% | viability [5] 108% | inhibition [6] 1.51% | RAM network inhibition [7] 0.88%

Cc1ccccc1-n1nc2c(c1NC(=O)COc1ccc(Cl)cc1)CS(=O)C2 (stereo unspecified)
inactive: growth inhibition [1] -5.57% | growth inhibition [2] -3.5% | viability increase [3] 0.22% | viability [4] 98.3% | viability [5] 92.6% | inhibition [6] 1.46% | RAM network inhibition [7] 1.42%

Cn1ccnc1-c1nc2ccccc2[nH]c1=O
inactive: growth inhibition [1] -6.04% | growth inhibition [2] -15.6% | viability increase [3] -1.95% | viability [4] 101% | viability [5] 95.5% | inhibition [6] -0.695% | RAM network inhibition [7] -0.73%

Cc1oc2cc(O)ccc2c(=O)c1N1C(=O)c2ccccc2C1=O
inactive: growth inhibition [1] -5.69% | growth inhibition [2] 0.06% | viability increase [3] 1.85% | viability [4] 98.2% | viability [5] 99.8% | inhibition [6] 1.11% | RAM network inhibition [7] 1.15%

CCCc1cc(C(=O)N(C2CCCCC2)C2CCCCC2)no1
inactive: growth inhibition [1] 4.36% | growth inhibition [2] 14.7% | viability increase [3] -5.51% | viability [4] 74.5% | viability [5] 80.8% | inhibition [6] 1.57% | RAM network inhibition [7] 6.03%

Cn1c(Cn2c(=O)sc3ccccc32)nnc1SCC(=O)NC1CCCCC1
inactive: growth inhibition [1] -17% | growth inhibition [2] -24.8% | viability increase [3] -0.4% | viability [4] 97.6% | viability [5] 98% | inhibition [6] 0.415% | RAM network inhibition [7] 1.06%

Cn1cnnc1SCCC(=O)Nc1ccccc1
inactive: growth inhibition [1] 6.46% | growth inhibition [2] 0.795% | viability increase [3] -1.01% | viability [4] 101% | viability [5] 99.5% | inhibition [6] 1.14% | RAM network inhibition [7] 2.5%

O=C(COC(=O)C(O)c1ccccc1)c1ccc2c(c1)OCCO2 (stereo unspecified)
inactive: growth inhibition [1] -4.38% | growth inhibition [2] -9.29% | viability increase [3] -0.39% | viability [4] 97.1% | viability [5] 106% | inhibition [6] 1.27% | RAM network inhibition [7] 4.89%

CC1(C)Nc2ccccc2N(CC(=O)N2CCCCC2)C1=O
inactive: growth inhibition [1] 0.325% | growth inhibition [2] -1.38% | viability increase [3] -0.05% | viability [4] 107% | viability [5] 103% | inhibition [6] -0.16% | RAM network inhibition [7] 0.97%

COc1ccc(C(=O)NCCSCc2ccco2)cc1OC
inactive: growth inhibition [1] -9.5% | growth inhibition [2] 5.73% | viability increase [3] -4.86% | viability [4] 98.2% | viability [5] 95.6% | inhibition [6] 1% | RAM network inhibition [7] 5.47%

O=C(O)c1ccc(F)c(S(=O)(=O)Nc2ccccc2)c1
inactive: growth inhibition [1] -3.28% | growth inhibition [2] -2.19% | viability increase [3] 1.08% | viability [4] 96.2% | viability [5] 101% | inhibition [6] -0.93% | RAM network inhibition [7] -0.06%

CCSc1nnc(NC(=O)CSc2nc3c(c(=O)n2CCOC)SC(C)C3)s1 (stereo unspecified)
inactive: growth inhibition [1] -5.35% | growth inhibition [2] -1.1% | viability increase [3] -2.95% | viability [4] 94.1% | viability [5] 94.4% | inhibition [6] 2.09% | RAM network inhibition [7] 7.38%

COC(=O)NCC(c1cccnc1)N1CCN(c2ccccc2)CC1 (stereo unspecified)
inactive: growth inhibition [1] -3.09% | growth inhibition [2] -0.34% | viability increase [3] 0.41% | viability [4] 91.3% | viability [5] 96.8% | inhibition [6] 0.355% | RAM network inhibition [7] -1.35%

CCOC(=O)CSC1=C(C#N)C(c2ccccc2Cl)C(C(=O)OC)C(=O)N1 (stereo unspecified)
inactive: growth inhibition [1] -8.45% | growth inhibition [2] -0.68% | viability increase [3] -0.9% | viability [4] 90.3% | viability [5] 91.8% | inhibition [6] 0.14% | RAM network inhibition [7] 2.05%

O=C(Cn1ncc2c(=O)oc3ccccc3c21)N1CCC(N2CCCCC2)CC1
inactive: growth inhibition [1] 9.66% | growth inhibition [2] 1.36% | viability increase [3] -1.31% | viability [4] 99.5% | viability [5] 99.8% | inhibition [6] 1.65% | RAM network inhibition [7] 4.58%
